From PubChem
V1R ag counter – agonists of human V1a receptor, primary screen, counter-screen for OXTR agonist project, fluorescence, CHO-V1R cells. Vasopressin V1a receptor (Homo sapiens), P37288. Fluo-8 calcium fluorescence, agonist mode; 0% DMSO, 100% 3 nM vasopressin. activation, % at 3 µM. 320,000 compounds, 0.25% hits;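 active means activation above the mean activation of all tested compounds plus 3 SD, per screening run, cut at about 20% in these data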;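 further: signal is peak over basal fluorescence ratio across a 100 second FLIPR read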
zfTRPN1 agonist – zebrafish TRPN1 channel agonists, primary screen, cell-based, HEK293, calcium fluorescence | transient receptor potential cation channel N1 (TRPN1/NompC), Danio rerio | HEK293 zebrafish TRPN1-YFP, Fluo-8 calcium fluorescence; 100% = response to 87 µM carbachol | activation, % at 3 µM | 220,000 compounds, 0.18% hits | AID 1424, 2008;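 active means activation above its plate's cutoff, the mean activation of test wells on that plate plus 3 SD, cut at about 19% in these data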
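Control set: carbachol 87 µM as high control, DMSO as low control; system: HEK293 stable line with zebrafish TRPN1-YFP; read-out: % activation versus carbachol response; detection: intracellular calcium fluorescence with Fluo-8; doses: single test compound dose, 3 µM nominal, 0.3% DMSO; schedule: dye 1 h 37 °C plus 30 min RT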
OXTR potentiate – human OXTR potentiators, primary screen, fluorescence, CHO-OTR cells, Fluo-8 calcium. Fluo-8 calcium fluorescence, potentiator mode; 0% = oxytocin EC15, 100% = EC100. 320,000 compounds, 0.061% hits. activation, % at 3 µM. Oxytocin receptor (Homo sapiens), P30559;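 active means activation above that plate's cutoff, the mean activation of tested compounds plus 3 SD, cut at about 6.6% in these data, passing the limit was not always enough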
Target sequence (P30559 whole entry, looked up): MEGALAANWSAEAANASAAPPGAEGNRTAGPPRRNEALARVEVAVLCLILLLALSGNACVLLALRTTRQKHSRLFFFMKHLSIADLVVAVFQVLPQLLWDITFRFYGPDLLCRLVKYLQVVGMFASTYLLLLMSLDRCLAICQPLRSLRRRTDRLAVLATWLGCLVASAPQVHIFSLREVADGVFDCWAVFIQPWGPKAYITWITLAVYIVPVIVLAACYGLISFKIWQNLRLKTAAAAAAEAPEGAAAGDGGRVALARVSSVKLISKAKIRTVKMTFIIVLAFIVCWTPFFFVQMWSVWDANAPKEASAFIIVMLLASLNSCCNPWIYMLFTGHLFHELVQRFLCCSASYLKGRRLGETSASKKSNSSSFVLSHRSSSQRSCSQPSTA
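System: human OTR in CHO cells; Also added: sub-maximal oxytocin, roughly EC15; Timing: compound 6 min at room temperature before oxytocin, 100 s read; Technique: Fluo-8 intracellular calcium fluorescence, ex 470-495, em 515-575 nm; Controls: oxytocin EC15 low and EC100 high; Replication: singlicate.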
TRPML3 agonist – human TRPML3 channel agonists, primary screen, cell-based, HEK293 TRPML3-YFP, Fluo-8 calcium fluorescence, 3 µM | Mucolipin-3 (Homo sapiens), Q8TDD5 | AID 1448, 2008 | activation, % at 3 µM | 100% = the carbachol control signal | 220,000 compounds, 0.29% hits;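 active means activation above its plate's cutoff, the mean activation of the plate's test wells plus 3 SD, cut at about 12% in these data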
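Material: HEK293 cells stably carrying human TRPML3-YFP; compound dosing: single dose, 3 µM final nominal compound, 0.3% DMSO final; incubation: 1-h 37 °C dye load, 5-s basal, 120-s post-compound reads; technique: Fluo-8 intracellular calcium fluorescence, excitation 470-495 nm, emission 515-575 nm; read-out basis: percent activation from peak-to-basal fluorescence ratio, scaled between DMSO and carbachol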
OXTR ag – human OXTR agonists, primary screen, fluorescence, CHO-OTR cells, Fluo-8 calcium | Oxytocin receptor (Homo sapiens), P30559 | Fluo-8 calcium fluorescence; normalized: DMSO 0%, oxytocin 100% | activation, % at 3 µM | 320,000 compounds, 0.32% hits | AID 2435, 2010;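 active means activation above the mean of all tested compounds plus 3 SD, cutoff set per screening run, cut at about 20% in these data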;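 further: peak over basal fluorescence ratio from a 100 s FLIPR kinetic read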
V1R ag confirm – V1a receptor agonists, calcium signal, confirmation, Fluo-8 calcium fluorescence, CHO-V1R cells; agonist; 180 compounds, 20% hits; shares compounds with V1R ag counter; activation, % at 3 µM; AID 434964, 2010;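 active means average activation exceeds primary screen hit cutoff, cut at about 21% in these data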;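 further: peak over basal fluorescence ratio during a 100 s FLIPR read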
OXTR counter – human OXTR agonists, counter-screen for V1R agonist project, fluorescence, CHO-OTR cells, triplicate; shares compounds with V1R ag counter; Fluo-8 calcium fluorescence; activation, % at 3 µM; 180 compounds, 10% hits; AID 434969, 2010;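 active means mean activation over three repeats above the cutoff from the earlier oxytocin receptor agonist screen, cut at about 20% in these data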;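 further: peak over minimum fluorescence ratio within a 100 second FLIPR read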
Large screens that a line does not name were inactive (follow-up assays come after a bar, where shown). In the library only some 0.58% were active in any assay of this set; here they are far more common.

CCN(CC)CCNc1ncnc2c1[nH]c1ccc(OC)cc12	none
COc1ccc(CCNC(=O)CCS(=O)(=O)Cc2ccccc2C)cc1OC	none (no result: zfTRPN1 agonist, TRPML3 agonist)
COc1ccc(OC)c2c1C(=O)c1ccccc1C2=O	V1R ag counter 23 | V1R ag confirm 33 | OXTR counter 21
CC1(c2ccc(OC(F)F)cc2)NC(=O)N(CC(=O)Nc2ccc(S(N)(=O)=O)cc2)C1=O (stereo unspecified)	none
CCCn1c(SCC(=O)Nc2cccc(F)c2)nc(O)cc1=O	V1R ag counter 26 (no result: zfTRPN1 agonist, TRPML3 agonist) | V1R ag confirm inactive | OXTR counter inactive
COc1ccc(NC(=O)CSc2nc(N)c(NC(=O)c3ccccc3F)c(=O)[nH]2)cc1	none (no result: zfTRPN1 agonist, TRPML3 agonist)
O=C(NCc1ccccn1)c1cccc(NS(=O)(=O)c2ccc(Br)cc2)c1	none (no result: zfTRPN1 agonist, TRPML3 agonist)
O=C(Nc1ccc(N2CCOCC2)cc1)Nc1ccc(Cl)c(Cl)c1	V1R ag counter 21 | V1R ag confirm inactive | OXTR counter inactive
CCOC(=O)/C(C#N)=C/Nc1ccccc1NS(=O)(=O)c1ccc(C)c(C)c1	none
CC1CCN(C(=O)CSc2nc3c(c(=O)n2C)SC(C)C3)CC1 (stereo unspecified)	none (no result: zfTRPN1 agonist, TRPML3 agonist)
Cc1ccc(NC(=O)c2ccc(OC(=S)N3CCOCC3)cc2)cc1	V1R ag counter 26 | V1R ag confirm inactive | OXTR counter inactive
CN(C(=O)COC(=O)c1ccccc1C(=O)c1ccccc1)c1ccccc1	none (no result: zfTRPN1 agonist, TRPML3 agonist)
COc1ccccc1C(=O)NC(CCSC)C(=O)NNC(=O)c1ccncc1 (stereo unspecified)	none (no result: zfTRPN1 agonist, TRPML3 agonist)
CN(CCOc1ccccc1)C(=O)C1CCC(=O)N(CCN2CCOCC2)C1 (stereo unspecified)	none (no result: zfTRPN1 agonist, TRPML3 agonist)
COc1ccccc1CN1C[C@@H]2C[C@@H](c3[nH]c4c(C)cccc4c3C)N3CCC[C@@]23C1=O	V1R ag counter 35 | V1R ag confirm inactive | OXTR counter inactive
O=C(O)c1ccccc1C1=Nc2ccc(O)cc2Oc2cc(O)ccc21	V1R ag counter 23 | V1R ag confirm 27 | OXTR counter 20
Cc1cc(NCc2ccccc2)nc2ccccc12	V1R ag counter 32 | V1R ag confirm inactive | OXTR counter inactive
O=C(NCCC(=O)N1CCCC(C(F)(F)F)C1)c1ccccc1Cl (stereo unspecified)	none (no result: zfTRPN1 agonist, TRPML3 agonist)
CCC(NC(=O)c1cc(COc2ccc(C)nc2)on1)c1ccc(C)cc1 (stereo unspecified)	V1R ag counter 23 (no result: zfTRPN1 agonist, TRPML3 agonist) | V1R ag confirm inactive | OXTR counter inactive
CCCOc1ccc(C(=O)N2CCCc3ccccc32)cc1	none
O=C(COc1ccc(-c2nnco2)cc1)Nc1ccc(C(F)(F)F)cc1	V1R ag counter 21 (no result: zfTRPN1 agonist, TRPML3 agonist) | V1R ag confirm inactive | OXTR counter inactive
NS(=O)(=O)c1ccc2nc(NC(=O)Nc3ccc(F)cc3)sc2c1	V1R ag counter 24 (no result: zfTRPN1 agonist, TRPML3 agonist) | V1R ag confirm inactive | OXTR counter inactive
COc1cccc(C(=O)Oc2cc(N)n(S(=O)(=O)c3ccc(C)cc3)n2)c1OC	V1R ag counter 28 | V1R ag confirm inactive | OXTR counter inactive
CC(=O)Nc1ccc(N2CCN(c3ccc(C(F)(F)F)cn3)CC2)nc1	V1R ag counter 25 | V1R ag confirm inactive | OXTR counter inactive
NC(=O)c1cc([N+](=O)[O-])ccc1NCc1ccc(N)cc1	none (no result: zfTRPN1 agonist, TRPML3 agonist)
CCC1Sc2ccc(S(=O)(=O)Nc3ccc(OC)cc3)cc2NC1=O (stereo unspecified)	V1R ag counter 20 (no result: zfTRPN1 agonist, TRPML3 agonist) | V1R ag confirm inactive | OXTR counter inactive
COc1ccc(/C=C/CN2CCC(CO)(Cc3ccccc3Cl)CC2)cc1	V1R ag counter 28 | V1R ag confirm inactive | OXTR counter inactive
COc1ccc(N(CC(=O)N2CCN(c3cccc(C)c3)C(C)C2)S(=O)(=O)c2c(C)n[nH]c2C)cc1 (stereo unspecified)	V1R ag counter 23 | V1R ag confirm inactive | OXTR counter inactive
COc1ccc(/C=C2/C(=O)C(C)(C(C)C)CCC2C)cc1 (stereo unspecified)	V1R ag counter 20 (no result: zfTRPN1 agonist, TRPML3 agonist) | V1R ag confirm inactive | OXTR counter inactive
CCCCCc1ccc(OCCCC[n+]2ccccc2)c(CCCCC)c1	none
C[C@H](CO)N1C[C@H](C)[C@@H](CN(C)S(C)(=O)=O)Oc2ccc(NC(=O)CCN3CCOCC3)cc2C1=O	none (no result: zfTRPN1 agonist, TRPML3 agonist)
CCOC(=O)Nc1ccc(C(=O)c2ccncc2)cc1	V1R ag counter 20 (no result: zfTRPN1 agonist, TRPML3 agonist) | V1R ag confirm inactive | OXTR counter inactive
O=C(OCCc1cc2ccccc2c(=O)o1)c1ccco1	none (no result: zfTRPN1 agonist, TRPML3 agonist)
CC(NC(=O)Nc1ccc(Cl)c(Cl)c1)C(c1ccccc1)N1CCOCC1 (stereo unspecified)	V1R ag counter 44 | V1R ag confirm 25 | OXTR counter inactive
CC(NC(=O)Nc1ccc([N+](=O)[O-])cc1)C(c1ccccc1)N1CCOCC1 (stereo unspecified)	V1R ag counter 52 | V1R ag confirm 26 | OXTR counter inactive
CCOC(=O)NC(NCc1ccccc1Cl)(C(F)(F)F)C(F)(F)F	none
CC1=NN(c2ccc(Cl)cc2)C(=O)C1C(c1cccc(O)c1)c1c(C)[nH]n(-c2ccc(Cl)cc2)c1=O (stereo unspecified)	V1R ag counter 20 | V1R ag confirm inactive | OXTR counter inactive
Cc1nc(SCc2nc3c(O)cccc3[nH]2)c2oc3ccccc3c2n1	none (no result: zfTRPN1 agonist, TRPML3 agonist)
O=C(N/N=C/c1sc(=O)[nH]c1-[n+]1ccc2ccccc2c1)c1ccccc1[O-]	V1R ag counter 27 (no result: zfTRPN1 agonist, TRPML3 agonist) | V1R ag confirm inactive | OXTR counter inactive
CC(=O)NNC(=S)NC(=O)c1ccc(C)cc1	none
Cc1ccc(Oc2ccc(S(=O)(=O)Nc3ccc(C(=O)O)cc3)cc2)cc1	none (no result: zfTRPN1 agonist, TRPML3 agonist)
